What was measured:
Format in all cases: functional, cell-based
[1] = biological target: Inositol 1,4,5-trisphosphate-gated calcium channel ITPR1 (Rattus norvegicus, UniProt P29994); assay: Agonist activity at rat IP3R1 expressed in chicken DT40 cells assessed as induction of Ca2+ release
How it was run: (§1)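 DT40 cells stably expressing only rat IP3R1 loaded with Mag-fluo-4AM (20 μM, 1 h, 20 °C). Permeabilized with saponin (10 μg/mL, 4 min, 37 °C), then washed in Mg2+-free cytosol-like medium (~200 nM free Ca2+, pH 7.0). ER Ca2+ loaded with 1.5 mM Mg-ATP for 150 s before ligand addition.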

[2] = biological target: Inositol 1,4,5-trisphosphate-gated calcium channel ITPR1 (Rattus norvegicus) (UniProt P29994); assay: Agonist activity at rat IP3R1 expressed in chicken DT40 cells assessed as Ca2+ release relative to control
Sequence of Inositol 1,4,5-trisphosphate-gated calcium channel ITPR1 (Rattus norvegicus) (P29994 whole entry, looked up): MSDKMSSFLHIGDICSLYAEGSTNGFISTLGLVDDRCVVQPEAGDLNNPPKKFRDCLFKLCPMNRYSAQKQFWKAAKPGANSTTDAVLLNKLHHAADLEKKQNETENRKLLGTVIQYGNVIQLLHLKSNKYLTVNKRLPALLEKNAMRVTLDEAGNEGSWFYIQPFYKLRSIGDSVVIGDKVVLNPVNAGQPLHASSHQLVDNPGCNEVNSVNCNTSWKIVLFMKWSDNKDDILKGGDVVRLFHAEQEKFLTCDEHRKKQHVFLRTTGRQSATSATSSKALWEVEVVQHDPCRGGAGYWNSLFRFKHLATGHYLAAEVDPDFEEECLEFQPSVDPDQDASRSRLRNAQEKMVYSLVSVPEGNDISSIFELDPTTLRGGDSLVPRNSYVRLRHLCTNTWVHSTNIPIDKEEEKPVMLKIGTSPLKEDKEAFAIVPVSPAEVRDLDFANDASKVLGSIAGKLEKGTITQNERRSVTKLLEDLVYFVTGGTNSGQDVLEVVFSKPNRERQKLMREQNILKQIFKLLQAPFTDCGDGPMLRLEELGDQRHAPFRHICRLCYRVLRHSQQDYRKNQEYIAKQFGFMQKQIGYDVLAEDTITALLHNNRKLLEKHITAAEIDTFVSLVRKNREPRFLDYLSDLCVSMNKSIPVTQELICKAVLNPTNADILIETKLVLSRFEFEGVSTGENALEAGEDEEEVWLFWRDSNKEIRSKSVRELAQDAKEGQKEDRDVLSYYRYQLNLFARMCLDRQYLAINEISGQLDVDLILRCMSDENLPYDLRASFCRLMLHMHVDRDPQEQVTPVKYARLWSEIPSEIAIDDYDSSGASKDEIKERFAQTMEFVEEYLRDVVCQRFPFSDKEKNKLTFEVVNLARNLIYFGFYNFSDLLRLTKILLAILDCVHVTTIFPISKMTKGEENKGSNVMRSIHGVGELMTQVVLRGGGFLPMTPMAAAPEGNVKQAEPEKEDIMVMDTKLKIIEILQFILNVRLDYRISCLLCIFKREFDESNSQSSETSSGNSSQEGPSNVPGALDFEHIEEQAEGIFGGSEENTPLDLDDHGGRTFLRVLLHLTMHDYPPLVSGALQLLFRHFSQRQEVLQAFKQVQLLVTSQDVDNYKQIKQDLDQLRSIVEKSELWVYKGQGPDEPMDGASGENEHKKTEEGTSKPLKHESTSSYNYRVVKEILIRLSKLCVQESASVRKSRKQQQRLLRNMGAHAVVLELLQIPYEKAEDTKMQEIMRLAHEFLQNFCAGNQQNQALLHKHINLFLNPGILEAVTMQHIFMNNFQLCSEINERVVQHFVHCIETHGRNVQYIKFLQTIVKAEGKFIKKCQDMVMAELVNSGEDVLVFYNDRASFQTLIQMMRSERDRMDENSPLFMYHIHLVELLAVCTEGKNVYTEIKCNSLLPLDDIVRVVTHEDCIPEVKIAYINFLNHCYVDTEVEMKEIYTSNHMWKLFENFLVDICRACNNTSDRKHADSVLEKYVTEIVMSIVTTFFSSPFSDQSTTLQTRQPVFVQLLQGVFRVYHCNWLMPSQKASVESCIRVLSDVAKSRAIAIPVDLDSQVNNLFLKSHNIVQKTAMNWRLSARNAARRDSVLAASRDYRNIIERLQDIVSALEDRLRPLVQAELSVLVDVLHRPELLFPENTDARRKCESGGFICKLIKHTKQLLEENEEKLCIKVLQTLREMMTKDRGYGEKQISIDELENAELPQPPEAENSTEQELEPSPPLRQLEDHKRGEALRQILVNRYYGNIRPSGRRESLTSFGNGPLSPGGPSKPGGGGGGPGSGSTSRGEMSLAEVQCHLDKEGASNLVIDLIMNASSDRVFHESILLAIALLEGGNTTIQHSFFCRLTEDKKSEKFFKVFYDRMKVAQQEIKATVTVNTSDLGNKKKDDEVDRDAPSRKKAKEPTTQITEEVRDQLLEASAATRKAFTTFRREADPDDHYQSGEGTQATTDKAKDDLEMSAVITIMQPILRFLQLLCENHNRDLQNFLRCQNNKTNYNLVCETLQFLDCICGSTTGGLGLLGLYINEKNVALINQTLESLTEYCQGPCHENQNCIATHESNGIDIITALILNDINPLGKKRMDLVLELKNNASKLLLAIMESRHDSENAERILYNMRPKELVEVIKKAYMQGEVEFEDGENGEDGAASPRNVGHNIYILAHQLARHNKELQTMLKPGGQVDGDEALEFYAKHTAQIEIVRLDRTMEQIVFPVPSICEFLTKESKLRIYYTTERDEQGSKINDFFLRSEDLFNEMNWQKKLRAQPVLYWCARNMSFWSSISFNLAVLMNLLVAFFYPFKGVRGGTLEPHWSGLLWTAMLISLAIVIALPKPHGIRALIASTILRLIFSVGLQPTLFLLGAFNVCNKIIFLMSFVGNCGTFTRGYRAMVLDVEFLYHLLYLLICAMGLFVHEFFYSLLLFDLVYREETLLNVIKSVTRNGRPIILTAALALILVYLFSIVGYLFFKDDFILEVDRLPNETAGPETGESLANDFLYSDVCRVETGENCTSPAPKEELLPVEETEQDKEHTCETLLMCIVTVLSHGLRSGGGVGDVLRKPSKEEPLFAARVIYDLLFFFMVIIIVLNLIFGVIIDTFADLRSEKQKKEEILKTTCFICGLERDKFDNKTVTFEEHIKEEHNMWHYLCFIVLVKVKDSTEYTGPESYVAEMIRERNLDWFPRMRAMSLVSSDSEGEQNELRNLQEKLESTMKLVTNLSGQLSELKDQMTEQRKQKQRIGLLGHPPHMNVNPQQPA
How it was run: as §1, with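 “addition. Release measured by luminal fluorescence (ex 485/em 520 nm) as a fraction of the 1 μM ionomycin-releasable content.” for “addition.”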

[3] = biological target: Inositol 1,4,5-trisphosphate-gated calcium channel ITPR1 (Rattus norvegicus) (UniProt P29994); assay: Agonist activity at rat IP3R1 expressed in chicken DT40 cells assessed as Ca2+ release at 50 uM relative to control

EC50 [1] [µM]	Activity [2] [%]	Activity [3] [%]	SMILES
0.107	67		Nc1ncnc2c1ncn2[C@@H]1O[C@H](CO)[C@@H](O[C@H]2O[C@H](CO)[C@@H](OP(=O)(O)O)[C@H](OP(=O)(O)O)[C@H]2O)[C@H]1O
53		53	Nc1ncnc2c1ncn2[C@@H]1O[C@H](CO)[C@@H](O[C@H]2O[C@H](CO)[C@@H](OP(=O)(O)O)[C@H](O)[C@H]2O)[C@H]1OP(=O)(O)O
		8	Nc1ncnc2c1ncn2[C@@H]1O[C@H](CO)[C@@H](O[C@H]2O[C@H](CO)[C@@H](O)[C@H](OP(=O)(O)O)[C@H]2O)[C@H]1OP(=O)(O)O
8.63	73		O=P(O)(O)O[C@@H]1[C@@H](O)[C@H](O)[C@H](O)[C@H](O)[C@H]1OP(=O)(O)O
25.2	72		O=P(O)(O)O[C@H]1[C@H](OP(=O)(O)O)[C@@H](O)C(O)O[C@@H]1CO (stereo not given in full)
0.0028			Nc1ncnc2c1ncn2[C@@H]1O[C@H](CO)[C@@H](O[C@H]2O[C@H](CO)[C@@H](OP(=O)(O)O)[C@H](OP(=O)(O)O)[C@H]2O)[C@H]1OP(=O)(O)O [ADENOPHOSTIN A]

— ChEMBL document CHEMBL2029238, “Contribution of phosphates and adenine to the potency of adenophostins at the IP₃ receptor: synthesis of all possible bisphosphates of adenophostin A” (J Med Chem, 2012)
